Assays:
Assay type in all cases: functional
K562 = assay: Cytotoxicity against human K562 cells assessed as growth inhibition after 48 hrs by SRB assay; settings: K562, 48 h
Method in brief: (§1)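 NCI 60-cell panel; compounds passing a single-dose screen (10−5 M, 48 h) were tested at five 10-fold dilutions (10−4 to 10−8 M) with 48 h drug exposure. GI50 is the molar concentration giving 50% reduction in net cell growth relative to cell numbers on day 0.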

HT-29 = assay: Cytotoxicity against human HT-29 cells assessed as growth inhibition after 48 hrs by SRB assay; settings: HT-29, 48 h; method in brief: as §1
LOX IMVI = assay: Cytotoxicity against human LOXIMVI cells assessed as growth inhibition after 48 hrs by SRB assay; method in brief: as §1
786-0 = assay: Cytotoxicity against human 786-0 cells assessed as growth inhibition after 48 hrs by SRB assay; settings: 786-0, 48 h; method in brief: as §1
KM12 = assay: Cytotoxicity against human KM12 cells assessed as growth inhibition after 48 hrs by SRB assay; settings: KM12, 48 h; method in brief: as §1
[1] = Cytotoxicity against human UO31 cells assessed as growth inhibition after 48 hrs by SRB assay; settings: UO-31, 48 h
COLO 205 = assay: Cytotoxicity against human COLO205 cells assessed as growth inhibition after 48 hrs by SRB assay; settings: COLO 205, 48 h; method in brief: as §1
SN12C = assay: Cytotoxicity against human SN12C cells assessed as growth inhibition after 48 hrs by SRB assay; method in brief: as §1
HL-60(TB) = assay: Cytotoxicity against human HL-60(TB) cells assessed as growth inhibition after 48 hrs by SRB assay; settings: HL-60, 48 h
Method in brief: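 NCI 60-cell panel, leukemia subpanel. Five-dose screen at 10-fold dilutions from 10−4 to 10−8 M with 48 h drug exposure. GI50 is the molar concentration giving 50% reduction in net cell growth compared with cell numbers on day 0.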

A498 = assay: Cytotoxicity against human A498 cells assessed as growth inhibition after 48 hrs by SRB assay; settings: A498, 48 h; method in brief: as §1
[2] = Cytotoxicity against human OVCAR3 cells assessed as growth inhibition after 48 hrs by SRB assay; settings: OVCAR-3, 48 h; method in brief: as §1
CAKI-1 = assay: Cytotoxicity against human Caki1 cells assessed as growth inhibition after 48 hrs by SRB assay; settings: CAKI-1, 48 h; method in brief: as §1
[3] = Cytotoxicity against human OVCAR4 cells assessed as growth inhibition after 48 hrs by SRB assay; settings: OVCAR-4, 48 h; method in brief: as §1
MOLT-4 = assay: Cytotoxicity against human MOLT4 cells assessed as growth inhibition after 48 hrs by SRB assay; settings: MOLT-4, 48 h; method in brief: as §1
M14 = assay: Cytotoxicity against human M14 cells assessed as growth inhibition after 48 hrs by SRB assay; settings: M14, 48 h; method in brief: as §1
SF-295 = assay: Cytotoxicity against human SF295 cells assessed as growth inhibition after 48 hrs by SRB assay; settings: SF-295, 48 h; method in brief: as §1
[4] = Cytotoxicity against human PC3 cells assessed as growth inhibition after 48 hrs by SRB assay; settings: PC-3, 48 h; method in brief: as §1
SF-539 = assay: Cytotoxicity against human SF539 cells assessed as growth inhibition after 48 hrs by SRB assay; settings: SF-539, 48 h; method in brief: as §1
HCC 2998 = assay: Cytotoxicity against human HCC2998 cells assessed as growth inhibition after 48 hrs by SRB assay; settings: HCC 2998, 48 h; method in brief: as §1
NCI-H23 = assay: Cytotoxicity against human NCI-H23 cells assessed as growth inhibition after 48 hrs by SRB assay; settings: NCI-H23, 48 h; method in brief: as §1
SNB-19 = assay: Cytotoxicity against human SNB19 cells assessed as growth inhibition after 48 hrs by SRB assay; settings: SNB-19, 48 h; method in brief: as §1
NCI-H226 = assay: Cytotoxicity against human NCI-H226 cells assessed as growth inhibition after 48 hrs by SRB assay; settings: NCI-H226, 48 h; method in brief: as §1
SW-620 = assay: Cytotoxicity against human SW620 cells assessed as growth inhibition after 48 hrs by SRB assay; settings: SW-620, 48 h
BT-549 = assay: Cytotoxicity against human BT549 cells assessed as growth inhibition after 48 hrs by SRB assay; settings: BT-549, 48 h; method in brief: as §1
[5] = Cytotoxicity against human OVCAR5 cells assessed as growth inhibition after 48 hrs by SRB assay; settings: OVCAR-5, 48 h; method in brief: as §1
[6] = Cytotoxicity against human NCI-ADR-RES cells assessed as growth inhibition after 48 hrs by SRB assay; method in brief: as §1
[7] = Cytotoxicity against human UACC62 cells assessed as growth inhibition after 48 hrs by SRB assay; settings: UACC-62, 48 h
RXF 393 = assay: Cytotoxicity against human RXF393 cells assessed as growth inhibition after 48 hrs by SRB assay; settings: RXF 393, 48 h; method in brief: as §1
[8] = Cytotoxicity against human HCT15 cells assessed as growth inhibition after 48 hrs by SRB assay; settings: HCT-15, 48 h; method in brief: as §1
[9] = Cytotoxicity against human HCT116 cells assessed as growth inhibition after 48 hrs by SRB assay; settings: HCT-116, 48 h; method in brief: as §1
U-251 = assay: Cytotoxicity against human U251 cells assessed as growth inhibition after 48 hrs by SRB assay; settings: U-251, 48 h
SNB-75 = assay: Cytotoxicity against human SNB75 cells assessed as growth inhibition after 48 hrs by SRB assay; settings: SNB-75, 48 h
DU-145 = assay: Cytotoxicity against human DU145 cells assessed as growth inhibition after 48 hrs by SRB assay; settings: DU-145, 48 h; method in brief: as §1
[10] = Cytotoxicity against human Hs578T cells assessed as growth inhibition after 48 hrs by SRB assay; settings: Hs-578T; method in brief: as §1
[11] = Cytotoxicity against human OVCAR8 cells assessed as growth inhibition after 48 hrs by SRB assay; settings: OVCAR-8, 48 h; method in brief: as §1
MDA-MB-231 = assay: Cytotoxicity against human MDA-MB-231 cells assessed as growth inhibition after 48 hrs by SRB assay; settings: MDA-MB-231, 48 h; method in brief: as §1
TK-10 = assay: Cytotoxicity against human TK10 cells assessed as growth inhibition after 48 hrs by SRB assay; settings: TK-10, 48 h
IGROV-1 = assay: Cytotoxicity against human IGROV1 cells assessed as growth inhibition after 48 hrs by SRB assay; settings: IGROV-1, 48 h; method in brief: as §1
RPMI-8226 = assay: Cytotoxicity against human RPMI8226 cells assessed as growth inhibition after 48 hrs by SRB assay; settings: RPMI-8226, 48 h; method in brief: as §1
MCF7 = assay: Cytotoxicity against human MCF7 cells assessed as growth inhibition after 48 hrs by SRB assay; settings: MCF7, 48 h; method in brief: as §1
SK-OV-3 = assay: Cytotoxicity against human SKOV3 cells assessed as growth inhibition after 48 hrs by SRB assay; settings: SK-OV-3, 48 h; method in brief: as §1
SF-268 = assay: Cytotoxicity against human SF268 cells assessed as growth inhibition after 48 hrs by SRB assay; settings: SF-268, 48 h; method in brief: as §1
MDA-MB-435 = assay: Cytotoxicity against human MDA-MB-435 cells assessed as growth inhibition after 48 hrs by SRB assay; settings: MDA-MB-435, 48 h; method in brief: as §1

Compound `COc1cc(/C(C#N)=C/c2nc3ccccc3s2)cc(OC)c1OC` has a GI50 (K562) of 51 nM, a GI50 (HT-29) of 37 nM and a GI50 (LOX IMVI) of 73 nM. The GI50 (786-0) was 1060 nM, the GI50 (KM12) was 278 nM and the GI50 [1] was 83 nM. It also gave a GI50 (COLO 205) of 36 nM, a GI50 (SN12C) of 515 nM and a GI50 (HL-60(TB)) of 66 nM. The GI50 (A498) was 198 nM, the GI50 [2] was 31 nM and the GI50 (CAKI-1) was 47 nM. It also gave a GI50 [3] of 3860 nM, a GI50 (MOLT-4) of 9200 nM and a GI50 (M14) of 193 nM. It also gave a GI50 (SF-295) of 508 nM, a GI50 [4] of 341 nM and a GI50 (SF-539) of 97 nM. The GI50 (HCC 2998) was 297 nM, the GI50 (NCI-H23) was 3250 nM and the GI50 (SNB-19) was 2490 nM. It also gave a GI50 (NCI-H226) of 844 nM, a GI50 (SW-620) of 38 nM and a GI50 (BT-549) of 12200 nM. The GI50 [5] was 347 nM, the GI50 [6] was 59 nM and the GI50 [7] was 52 nM. It also gave a GI50 (RXF 393) of 148 nM, a GI50 [8] of 45 nM and a GI50 [9] of 52 nM. For the same compound, the GI50 (U-251) was 1650 nM, the GI50 (SNB-75) was 145 nM and the GI50 (DU-145) was 333 nM. It also gave a GI50 [10] of 1290 nM, a GI50 [11] of 438 nM and a GI50 (MDA-MB-231) of 992 nM. For the same compound, the GI50 (TK-10) was 63 nM, the GI50 (IGROV-1) was 1270 nM and the GI50 (RPMI-8226) was 237 nM. The GI50 (MCF7) was 34 nM, the GI50 (SK-OV-3) was 626 nM and the GI50 (SF-268) was 1030 nM. The GI50 (MDA-MB-435) was 21 nM.
With `COc1cc(/C(C#N)=C/c2cc3ccccc3o2)cc(OC)c1OC` the GI50 (K562) was less than 10 nM, the GI50 (HT-29) was less than 10 nM and the GI50 (LOX IMVI) was less than 10 nM. It also gave a GI50 (786-0) of less than 10 nM, a GI50 (KM12) of less than 10 nM and a GI50 [1] of 2290 nM. For the same compound, the GI50 (COLO 205) was less than 10 nM, the GI50 (SN12C) was less than 10 nM and the GI50 (HL-60(TB)) was less than 10 nM. The GI50 (A498) was less than 10 nM, the GI50 [2] was less than 10 nM and the GI50 (CAKI-1) was less than 10 nM. The GI50 [3] was 39 nM, the GI50 (MOLT-4) was 47 nM and the GI50 (M14) was less than 10 nM. It also gave a GI50 (SF-295) of less than 10 nM, a GI50 [4] of less than 10 nM and a GI50 (SF-539) of less than 10 nM. For the same compound, the GI50 (HCC 2998) was 10 nM, the GI50 (NCI-H23) was less than 10 nM and the GI50 (SNB-19) was less than 10 nM. For the same compound, the GI50 (NCI-H226) was less than 10 nM, the GI50 (SW-620) was less than 10 nM and the GI50 (BT-549) was 29 nM. It also gave a GI50 [5] of 42 nM, a GI50 [6] of less than 10 nM and a GI50 [7] of less than 10 nM. For the same compound, the GI50 (RXF 393) was less than 10 nM, the GI50 [8] was less than 10 nM and the GI50 [9] was less than 10 nM. For the same compound, the GI50 (U-251) was less than 10 nM, the GI50 (SNB-75) was less than 10 nM and the GI50 (DU-145) was less than 10 nM. It also gave a GI50 [10] of less than 10 nM, a GI50 [11] of less than 10 nM and a GI50 (MDA-MB-231) of 28 nM. It also gave a GI50 (TK-10) of 73600 nM, a GI50 (IGROV-1) of 22 nM and a GI50 (RPMI-8226) of 19 nM. For the same compound, the GI50 (MCF7) was 23 nM, the GI50 (SK-OV-3) was less than 10 nM and the GI50 (SF-268) was 247 nM. For the same compound, the GI50 (MDA-MB-435) was less than 10 nM.

From ChEMBL document CHEMBL3407388, “Synthesis, anticancer activity and molecular docking studies on a series of heterocyclic trans-cyanocombretastatin analogues as antitubulin agents” (2015)
